In ChEMBL document CHEMBL4842356, “Discovery, optimization, and target identification of novel coumarin derivatives as HIV-1 reverse transcriptase-associated ribonuclease H inhibitors” (Eur J Med Chem, 2021):

Legend:
[1] = test system: Human immunodeficiency virus 2; assay: Antiviral activity against HIV2 ROD infected in human MT4 cells assessed as protection against virus-induced cytopathic effect incubated for 5 days by MTT assay; details: Human immunodeficiency virus 2, ISOLATE ROD, MT4, 120 h
[2] = test system: MT4; assay: Cytotoxicity against mock-infected human MT4 cells assessed as reduction in cell viability measured after 5 days by MTT assay; type: functional; details: MT4, 120 h, time 5 day
In short: (§1)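 MT-4 cells (exponentially growing, resuspended at 6 × 10⁵ cells/mL) were seeded onto serial five-fold compound dilutions and infected with 100–300 CCID₅₀ virus stock, or given medium only (mock). Viability was read by MTT at 540 and 690 nm five days after infection, using the median OD of three wells. EC₅₀ is 50% protection from viral cytopathicity. CC₅₀ is 50% loss of viability in mock-infected cells.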

[3] = target: Human immunodeficiency virus type 1 reverse transcriptase (Human immunodeficiency virus 1) (UniProt Q72547); assay: Inhibition of wild type HIV1 Reverse transcriptase RNase H expressed in Escherichia coli at 100 uM using 5'-UUUUUUUUUAGGAUACAUAUGGUUAAAGU-3' oligonucleotide as substrate and DNA21P as primer in presence of [gamma32P]-ATP by PAGE analysis relative to control
[4] = target: Human immunodeficiency virus type 1 reverse transcriptase (Human immunodeficiency virus 1, UniProt Q72547); assay: Inhibition of wild type HIV1 Reverse transcriptase RNase H expressed in Escherichia coli using 5'-UUUUUUUUUAGGAUACAUAUGGUUAAAGU-3' oligonucleotide as substrate and DNA21P as primer in presence of [gamma32P]-ATP by PAGE analysis
In short: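 Wild-type HIV-1 BH10 RT was expressed in E. coli and purified. RNase H activity was measured on a 31-nt RNA, 5′-³²P-labelled, annealed to a 21-nt DNA (31T/21P). Cleaved substrate was quantified without inhibitor (5% DMSO) and with compound over 0.2–100 µM. IC₅₀ values were taken from dose-response curves.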

[5] = target: Human immunodeficiency virus type 1 reverse transcriptase (Human immunodeficiency virus 1) (UniProt Q72547); assay: Inhibition of wild type HIV1 Reverse transcriptase RNase H expressed in Escherichia coli at 50 uM using 5'-UUUUUUUUUAGGAUACAUAUGGUUAAAGU-3' oligonucleotide as substrate and DNA21P as primer in presence of [gamma32P]-ATP by PAGE analysis relative to control
[6] = test system: Human immunodeficiency virus 1; assay: Antiviral activity against wild type HIV1 3B infected in human MT4 cells assessed as protection against virus-induced cytopathic effect incubated for 5 days by MTT assay; type: functional, organism-based; details: Human immunodeficiency virus 1, 3B, MT4, 120 h
In short: as §1

[7] = test system: Human immunodeficiency virus 1; assay: Antiviral activity against HIV1 RES056 infected in human MT4 cells assessed as protection against virus-induced cytopathic effect incubated for 5 days by MTT assay; type: functional, organism-based; details: Human immunodeficiency virus 1, RES056, MT4, 120 h
In short: as §1

SMILES | EC50 [1] | CC50 [2] | inhibition [3] | IC50 [4] | inhibition [5] | EC50 [6] | EC50 [7]
O=C(NCc1ccc(F)cc1Cl)c1cc2cc([N+](=O)[O-])c(O)c(O)c2oc1=O | > 266 µM | 266 µM | 68.6% | > 50 µM | < 10% | 46.1 µM | 
Cc1c(O)c([N+](=O)[O-])cc2cc(C(=O)NC3CCN(C(=O)c4ccc([N+](=O)[O-])cc4)CC3)c(=O)oc12 | > 251 µM | > 251 µM |  |  |  | > 251 µM | 
CCCN(C(=O)c1cc2cc([N+](=O)[O-])c(O)c(O)c2oc1=O)[C@@H]1CCc2nc(N)sc2C1 | 144 µM | > 271 µM |  | 45.1 µM |  | 28.5 µM | 19.6 µM
O=C(O)c1cc(NC(=O)c2cc3cc([N+](=O)[O-])c(O)c(O)c3oc2=O)ccc1O | 116 µM | > 310 µM |  | 20.8 µM |  | 101 µM | 107 µM
O=C(NC1CCN(Cc2cccc(Br)c2)CC1)c1cc2cc([N+](=O)[O-])c(O)c(O)c2oc1=O | > 153 µM | 153 µM | 57.4% | > 50 µM | 32.4% | > 153 µM | 
Cc1c(O)c([N+](=O)[O-])cc2cc(C(=O)NC3CCN(Cc4ccccc4)CC3)c(=O)oc12 | > 7.8 µM | 7.8 µM |  |  |  | > 7.8 µM | 
Cc1c(O)c([N+](=O)[O-])cc2cc(C(=O)NC3CCN(Cc4ccc(C(N)=O)cc4)CC3)c(=O)oc12 | > 260 µM | > 260 µM | 87.2% | > 50 µM | 37.1% | 138 µM | 
Cc1c(O)c([N+](=O)[O-])cc2cc(C(=O)NC3CCN(Cc4ccc([N+](=O)[O-])cc4)CC3)c(=O)oc12 | > 259 µM | > 264 µM |  |  |  | 234 µM | 
O=C(Nc1ccc(F)cc1)c1cc2cc([N+](=O)[O-])c(O)c(O)c2oc1=O | > 200 µM | 200 µM | 72.5% | > 50 µM | < 10% | > 200 µM | 
Cc1c(O)c([N+](=O)[O-])cc2cc(C(=O)NCc3ccccc3F)c(=O)oc12 | > 45 µM | 45 µM | 38.7% | > 100 µM |  | > 45 µM | 
Cc1c(O)c([N+](=O)[O-])cc2cc(C(=O)NC3CCN(C(=O)N(C)C)CC3)c(=O)oc12 | > 19.9 µM | 19.9 µM |  |  |  | > 19.9 µM | 
Cc1c(O)c([N+](=O)[O-])cc2cc(C(=O)NC3CCN(S(=O)(=O)N(C)C)CC3)c(=O)oc12 | > 50.8 µM | 50.8 µM |  |  |  | > 50.8 µM | 
Cc1c(O)c([N+](=O)[O-])cc2cc(C(=O)Nc3ccc(F)cc3)c(=O)oc12 | > 6.5 µM | 6.5 µM |  |  |  | > 6.5 µM | 
O=C(NCc1ccc(F)cc1)c1cc2cc([N+](=O)[O-])c(O)c(O)c2oc1=O | > 272 µM | 272 µM | 48% | > 100 µM |  | > 272 µM | 
Cc1c(O)c([N+](=O)[O-])cc2cc(C(=O)NC3CCN(Cc4cccc(Br)c4)CC3)c(=O)oc12 | > 14.7 µM | 14.7 µM | 62.9% | > 50 µM | < 10% | > 14.7 µM | 
Cc1c(O)c([N+](=O)[O-])cc2cc(C(=O)NCc3ccc(F)cc3)c(=O)oc12 | > 44 µM | 44 µM |  |  |  | > 44 µM | 
O=C(NCc1ccccc1F)c1cc2cc([N+](=O)[O-])c(O)c(O)c2oc1=O | > 259 µM | 259 µM |  |  |  | > 259 µM | 
Cc1c(O)c([N+](=O)[O-])cc2cc(C(=O)NC3CCN(Cc4ccc(Br)cc4)CC3)c(=O)oc12 | > 72.3 µM | 72.3 µM |  |  |  | > 72.3 µM | 
Cc1c(O)c([N+](=O)[O-])cc2cc(C(=O)NC3CCN(Cc4ccc(Cl)cc4)CC3)c(=O)oc12 | 148 µM | > 264 µM | 23.8% | > 100 µM |  | 167 µM | 

SMILES | EC50 [1] | CC50 [2] | inhibition [3] | IC50 [4] | inhibition [5] | EC50 [6] | EC50 [7]
Cc1c(O)c([N+](=O)[O-])cc2cc(C(=O)NCc3ccc(F)cc3Cl)c(=O)oc12 | > 32.5 µM | 32.5 µM |  |  |  | > 32.5 µM | 
Cc1c(O)c([N+](=O)[O-])cc2cc(C(=O)Nc3ccccc3F)c(=O)oc12 | > 10.7 µM | 10.7 µM |  |  |  | > 10.7 µM | 
Cc1cccc(CN2CCC(NC(=O)c3cc4cc([N+](=O)[O-])c(O)c(C)c4oc3=O)CC2)c1 | > 3.88 µM | 3.88 µM | 72.1% | > 50 µM | < 10% | > 3.88 µM | 
Cc1c(O)c([N+](=O)[O-])cc2cc(C(=O)NC3CCN(Cc4ccc(F)cc4)CC3)c(=O)oc12 | > 42.6 µM | 42.6 µM |  |  |  | > 42.6 µM | 
Cc1c(O)c([N+](=O)[O-])cc2cc(C(=O)NC3CCN(Cc4cccc(F)c4)CC3)c(=O)oc12 | > 50.5 µM | 50.5 µM |  | 45.2 µM |  | > 50.5 µM | 
Cc1c(O)c([N+](=O)[O-])cc2cc(C(=O)NC3CCN(Cc4cccc(Cl)c4)CC3)c(=O)oc12 |  | 9.37 µM |  |  |  | > 9.38 µM | 
O=C(Nc1ccc(F)cc1F)c1cc2cc([N+](=O)[O-])c(O)c(O)c2oc1=O | > 330 µM | > 330 µM | 78% | > 50 µM | 12% | 237 µM | 
O=C(NC1CCN(Cc2ccc(Cl)cc2)CC1)c1cc2cc([N+](=O)[O-])c(O)c(O)c2oc1=O | > 21.7 µM | 21.7 µM |  | 8.4 µM | 31.8% | > 21.7 µM | 
O=C(NC1CCN(Cc2cccc(Cl)c2)CC1)c1cc2cc([N+](=O)[O-])c(O)c(O)c2oc1=O | > 143 µM | 143 µM | 72.5% | > 50 µM | < 10% | > 143 µM | 
Cc1ccc(CN2CCC(NC(=O)c3cc4cc([N+](=O)[O-])c(O)c(C)c4oc3=O)CC2)cc1 | > 276 µM | > 276 µM |  |  |  | > 276 µM | 
Cc1c(O)c([N+](=O)[O-])cc2cc(C(=O)Nc3cccc(F)c3)c(=O)oc12 | > 12.5 µM | 12.5 µM | 28.6% | > 100 µM |  | > 12.5 µM | 
O=C(NC1CCN(Cc2ccc(Br)cc2)CC1)c1cc2cc([N+](=O)[O-])c(O)c(O)c2oc1=O | > 112 µM | 112 µM | 47.4% | > 100 µM |  | > 112 µM | 
O=C(NCc1cccc(F)c1)c1cc2cc([N+](=O)[O-])c(O)c(O)c2oc1=O | > 228 µM | 228 µM |  |  |  | > 228 µM | 
COC(=O)c1cc(NC(=O)c2cc3cc([N+](=O)[O-])c(O)c(C)c3oc2=O)ccc1O | > 182 µM | 182 µM |  |  |  | > 182 µM | 
N#Cc1ccc(CN2CCC(NC(=O)c3cc4cc([N+](=O)[O-])c(O)c(O)c4oc3=O)CC2)cc1 | > 269 µM | > 269 µM |  |  |  | 160 µM | 
Cc1c(O)c([N+](=O)[O-])cc2cc(C(=O)NCc3cccc(F)c3)c(=O)oc12 | > 47.5 µM | 47.5 µM |  |  |  | > 47.5 µM | 
O=C(NC1CCN(Cc2ccc([N+](=O)[O-])cc2)CC1)c1cc2cc([N+](=O)[O-])c(O)c(O)c2oc1=O | > 101 µM | > 217 µM |  |  |  | > 101 µM | 
O=C(NC1CCN(Cc2cccc(F)c2)CC1)c1cc2cc([N+](=O)[O-])c(O)c(O)c2oc1=O | > 220 µM | > 220 µM | 57.7% | > 50 µM |  | 210 µM | 
